Only some compounds are listed: those with a hit (about 3.9% of all), similar ones and a draw of the others.
HSP90 inh: blocks HSP90-mediated luciferase refolding in reticulocyte lysate; Rabbit reticulocyte lysate, luciferase refolding luminescence, 3 h; inhibition, % at 5.6 µM; 290,000 tested, 0.91% active; AID 1789;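 active = inhibition above the screen-wide mean plus 3 SD, computed separately per campaign, cut at about 16% in these data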;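 note: 0% = DMSO wells and 100% = 60 µM geldanamycin wells; inhibitors lower the luminescence because luciferase stays unfolded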
HSF1 inhib: HSF1 inhibition; AID 2098; NIH3T3-HGL HSE-luciferase, MG132-induced, luminescence 8 h; hits give low values; 300,000 tested, 0.77% active; activity change, negative = inhibition, % at 7.5 µM (by protocol);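 active = more than half of replicate wells show activity change below -50%, luminescence cut by over half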;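 note: luciferase reports HSF-1 transcriptional activity via heat shock element; 0% = median of DMSO wells and -100% = zero luminescence signal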
HCV NS3 hel inh: HCV NS3 helicase inhibition; NS3 helicase DNA unwinding, Cy5 molecular beacon fluorescence; inhibition, % at 10.9 µM; 290,000 tested, 0.56% active; AID 1800;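 active = inhibition above the mean of all tested compounds plus 3 SD, set per campaign, cut at about 35% in these data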;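 note: 0% = DMSO wells and 100% = thioflavine S control wells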
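test system = hepatitis C virus NS3 helicase domain fragment enzyme | reagent = annealed dual-labelled DNA beacon duplex, ATP-started | times = 1 h at 25 °C | detection = Cy5 fluorescence, 0 and 60 min reads | read-out basis = percent inhibition from t60/t0 fluorescence ratio | control set = DMSO and thioflavine S | replication = one well per compound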
HSF1 activator: increases HSF-1 driven luciferase reporter signal; AID 504408; 300,000 tested, 1.7% active; NIH3T3-HGL HSF-1 luciferase reporter, MG132, 8 h; 100% = twice DMSO control signal; activation, % at 9 µM;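 active = mean replicate activation of at least 50% with a set share of replicates each reaching 50%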;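 note: 0% = median of the neutral control wells and 100% = twice that signal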
DNA FID counter-1: counter-screen for HCV NS3 helicase inhibitors: DNA intercalator displacement | DNA fluorescent intercalator displacement, fluorescence | inhibition, % at 7.9 µM | 290,000 tested, 0.17% active;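 note: 0% = vehicle and 100% = reference compound; higher means more ethidium bromide displaced from hairpin DNA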
HCV core dimer: HCV core protein dimerization inhibition; AID 1899; TR-FRET GST/Flag-core106 dimerization, 1536-well; inhibition, % at 5 µM; 300,000 tested, 0.33% active;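 active = inhibition above the mean of all tested compounds plus 3 SD, set per screening campaign, cut at about 45% in these data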
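Material: GST/Flag-tagged HCV core106 proteins. Incubation: 4 h, 22.5 °C incubation. Read-out basis: inhibition (%) from 671 over 617 nm ratio. Measured by: TR-FRET, excitation 340 nm, emission 617 and 671 nm.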
NS3 helicase cf: confirmation of Hepatitis C virus NS3 helicase inhibitors | 1,600 tested, 31% active | AID 1943 | NS3 helicase DNA unwinding, Cy5 molecular beacon fluorescence | inhibition, % at 10.9 µM | shares compounds with HCV NS3 hel inh;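 active = inhibition above the mean of all tested compounds plus 3 SD, cutoff set per campaign, cut at about 36% in these data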
DNA FID counter-2: intercalator displacement, NS3 helicase counter-screen; DNA fluorescent intercalator displacement, fluorescence; 1,600 tested, 4% active; shares compounds with HCV NS3 hel inh; inhibition, % at 7.9 µM;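 note: 0% = vehicle and 100% = reference compound; higher means more displacement of ethidium bromide from the DNA hairpin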
DNA FID DR: displaces fluorescent intercalator from DNA, HCV helicase counter-screen; shares compounds with HCV NS3 hel inh; fluorescent intercalator displacement from DNA, fluorescence; IC50, µM; 120 tested, under 10 active; AID 2172; call rule not given here
Starred values were filed as active, the others as inactive; · = not tested or not shown. Cut-off read from the data, not from the text of the source, unless noted: active = inhibition above about 37%; inactive = the rest.

SMILES	HSP90 inh	HSF1 inhib	HCV NS3 hel inh	HSF1 activator	DNA FID counter-1	HCV core dimer	NS3 helicase cf	DNA FID counter-2	others
O=C(Nc1nnc(-c2ccc3c(c2)CCCC3)o1)c1ccc(Cl)cc1Cl	6.3	-0.5	72.3*	9.9	-15.8	41.1	71.6*	-25.0
CCOc1ncccc1C(=O)OCC(=O)Nc1cc(S(=O)(=O)N2CCOCC2)ccc1C	2.5	-10.5	-8.0	7.3	-18.3	-8.8	·	·
Cc1ccc(NC(=O)CC2SC(=O)NC2=O)cc1 (stereo unspecified)	8.7	-3.4	47.4*	-3.4	-16.6	4.9	-8.6	15.9
Fc1ccc2c(c1)[C@H]1OCC[C@H]1[C@@H](c1ccco1)N2	-2.7	1.9	-3.0	-2.9	-1.8	4.5	·	·
CC(C)C(C)(C#N)NC(=O)CSc1nc2scc(-c3ccco3)c2c(=O)n1-c1ccccc1 (stereo unspecified)	1.3	15.2	36.4*	36.0	-20.0	37.6	105.2*	4.4	DNA FID DR=>79.4
O=C(Nc1cnccn1)c1ccc(Cl)cc1	-0.4	-6.1	-2.7	13.3	-1.4	-5.1	·	·
Cc1sc(NC(=O)C2CCCCC2C(=O)O)c(C(N)=O)c1-c1ccc(C(C)C)cc1 (stereo unspecified)	0.5	11.7	39.1*	25.9	-28.3	14.2	77.3*	-22.4
CCn1c(Cc2ccccc2)nnc1SCC(=O)NC(C)(C)C	2.7	-0.2	0.6	7.3	-9.6	5.9	·	·
CC(C)(C)C(=O)C1=C(O)C(=O)N(Cc2ccccc2)C1c1ccccc1Cl (stereo unspecified)	0.2	-7.2	37.8*	0.0	-38.5	8.3	14.7	-13.2
O=C(c1ccc(S(=O)(=O)N2CCC(c3nc4ccccc4s3)CC2)cc1)N1CCCCC1	2.0	·	6.5	·	-1.3	·	·	·
Cc1ccc(NC2c3ncccc3C(=O)N2C2CCCCC2)cc1C (stereo unspecified)	-0.2	0.1	-2.7	-2.1	-24.1	8.9	·	·
CCOC(=O)CC(=O)c1[nH]c(C)c(C(=O)OCC)c1C	2.4	20.0	-5.8	37.7	-10.4	-0.3	·	·
Cn1c(NNC(=O)CCC2CCCCC2)cc(=O)n(C)c1=O	-3.7	-4.4	0.1	17.8	-2.1	-2.5	·	·
CNc1nc(SCc2ccccc2)nc(N2CCOCC2)n1	1.5	4.3	-0.3	48.1	-19.4	-2.9	·	·
O=C1c2ccccc2NC(c2ccco2)N1/N=C/c1ccco1 (stereo unspecified)	4.1	12.2	0.9	21.4	-1.6	1.4	·	·
CNc1ccccc1C(C)(C)c1cc(-c2ccco2)n[nH]1	-0.2	13.7	40.7*	12.3	-5.0	-4.7	-9.5	-27.1
CC(=O)c1ccc(N(CC(=O)NC2CCCC2)C(=O)CNC(=O)c2cccs2)cc1	3.6	-4.2	37.0*	-0.9	-29.7	-6.6	-7.6	-11.4
O=C(NCc1ccccc1Cl)c1ccc(NC2=NC3CS(=O)(=O)CC3S2)cc1 (stereo unspecified)	-5.1	-6.3	12.9	1.4	-2.3	-18.1	·	·
C=CCOc1c(Cl)cc(CNc2ccc(N(C)C)cc2)cc1OC	0.1	-25.6	50.9*	-29.6	-2.1	-42.6	23.3	21.2
COc1cccc(N2CC(C(=O)N3CCC4(CC3)CC(=O)c3ccccc3O4)CC2=O)c1 (stereo unspecified)	·	-3.6	·	9.2	·	4.9	·	·
C/C(=C\C(=O)c1ccc(Cl)cc1)Nc1ccc(Br)cc1	-0.8	7.7	47.4*	24.0	1.9	8.3	-0.1	7.7
O=C(COC(=O)COc1ccc(Cl)cc1)Nc1ccc(F)c([N+](=O)[O-])c1	4.3	7.8	-0.7	-22.5	13.9	-2.5	·	·
Cc1noc(NS(=O)(=O)c2ccc(NC(=O)CS(=O)(=O)c3ccccc3)cc2)c1C	-0.4	-5.0	-0.3	0.7	-6.0	2.4	·	·
Cc1cc(/C=C2\NC(=S)N(C)C2=O)ccc1N1CCCC1	-2.0	-5.7	10.9	-5.3	0.0	-34.7	·	·
